Source: ChEMBL document CHEMBL4602711, “Catching a Moving Target: Comparative Modeling of Flaviviral NS2B-NS3 Reveals Small Molecule Zika Protease Inhibitors” (ACS Med Chem Lett, 2020)
The source made the active and inactive calls.

Columns and labels:
[1] = target: Nonstructural protein 3 (Zika virus) (UniProt A0A024AXB9); test: Inhibition of Zika virus NS2B-NS3 protease at <50 uM using Bz-Nle-Lys-Lys-Arg-AMC as substrate preincubated for 10 mins followed by substrate addition and measured for 70 secs by fluorophotometric analysis
[2] = target: Genome polyprotein (West Nile virus) (UniProt P06935); test: Inhibition of C-terminal His6-tagged West Nile virus NS2B (52 to 96 residues)-G4SG4-NS3 (1 to 184 residues) expressed in Escherichia coli BL21(DE3) cells at <50 uM using Boc-Gly-Lys-Arg-AMC33 as substrate measured for 600 secs by fluorescence based assay
Genome polyprotein = Genome polyprotein (West Nile virus, UniProt P06935); test: Inhibition of C-terminal His6-tagged West Nile virus NS2B (52 to 96 residues)-G4SG4-NS3 (1 to 184 residues) expressed in Escherichia coli BL21(DE3) cells using Boc-Gly-Lys-Arg-AMC33 as substrate measured for 600 secs by fluorescence based assay
Procedure, shortened: (§1)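 Ki values were obtained by fluorescence-based protease assays, only for ligands below the 50 μM inhibition cutoff. The commercially available racemic mixtures were tested.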

Nonstructural protein 3 = Nonstructural protein 3 (Zika virus, UniProt A0A024AXB9); test: Inhibition of Zika virus NS2B-NS3 protease using Bz-Nle-Lys-Lys-Arg-AMC as substrate preincubated for 10 mins followed by substrate addition and measured for 70 secs by fluorophotometric analysis; procedure, shortened: as §1
[3] = Inhibition of N-terminal His6-tagged DENV2 NS2B-NS3 protease using Boc-Gly-Lys-Arg-AMC33 as substrate measured for 600 secs by fluorescence based assay; design: species or system dengue virus type 2; procedure, shortened: as §1
dengue virus type 2 = test: Inhibition of N-terminal His6-tagged DENV2 NS2B-NS3 protease at<50 uM using Boc-Gly-Lys-Arg-AMC33 as substrate measured for 600 secs by fluorescence based assay

Chain of Genome polyprotein (P06935 1371-1501 limits assumed): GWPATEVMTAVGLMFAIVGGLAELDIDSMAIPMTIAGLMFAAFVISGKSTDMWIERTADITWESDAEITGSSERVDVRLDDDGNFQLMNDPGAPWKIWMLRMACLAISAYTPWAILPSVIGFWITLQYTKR
Chain of Genome polyprotein (P06935 1502-2120 limits assumed): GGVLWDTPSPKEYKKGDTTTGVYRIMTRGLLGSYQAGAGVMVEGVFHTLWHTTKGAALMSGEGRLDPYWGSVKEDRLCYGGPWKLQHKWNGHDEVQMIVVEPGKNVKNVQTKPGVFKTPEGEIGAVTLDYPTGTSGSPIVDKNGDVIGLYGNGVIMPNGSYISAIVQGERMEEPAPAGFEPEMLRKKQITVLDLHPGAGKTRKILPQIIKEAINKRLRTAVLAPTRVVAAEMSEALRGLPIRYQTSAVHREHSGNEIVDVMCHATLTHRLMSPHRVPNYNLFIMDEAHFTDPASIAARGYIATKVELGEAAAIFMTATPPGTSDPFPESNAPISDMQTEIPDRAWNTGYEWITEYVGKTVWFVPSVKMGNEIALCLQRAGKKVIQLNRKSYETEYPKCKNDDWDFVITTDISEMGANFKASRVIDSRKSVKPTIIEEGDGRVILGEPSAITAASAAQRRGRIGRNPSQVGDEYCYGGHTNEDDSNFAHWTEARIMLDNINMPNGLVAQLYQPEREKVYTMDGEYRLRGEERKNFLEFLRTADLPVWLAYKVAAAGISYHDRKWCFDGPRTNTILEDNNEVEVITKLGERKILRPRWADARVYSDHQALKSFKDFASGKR
Chain of Nonstructural protein 3 (A0A024AXB9 whole entry): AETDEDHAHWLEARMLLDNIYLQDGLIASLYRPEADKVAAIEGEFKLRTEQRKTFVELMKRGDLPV
Chain of Nonstructural protein 3 (Zika virus) (A0A024AXB9 as listed by the source): as the sequence (A0A024AXB9 whole entry) above
Chain of Genome polyprotein (West Nile virus) (P06935 whole entry, the tested form may be a part): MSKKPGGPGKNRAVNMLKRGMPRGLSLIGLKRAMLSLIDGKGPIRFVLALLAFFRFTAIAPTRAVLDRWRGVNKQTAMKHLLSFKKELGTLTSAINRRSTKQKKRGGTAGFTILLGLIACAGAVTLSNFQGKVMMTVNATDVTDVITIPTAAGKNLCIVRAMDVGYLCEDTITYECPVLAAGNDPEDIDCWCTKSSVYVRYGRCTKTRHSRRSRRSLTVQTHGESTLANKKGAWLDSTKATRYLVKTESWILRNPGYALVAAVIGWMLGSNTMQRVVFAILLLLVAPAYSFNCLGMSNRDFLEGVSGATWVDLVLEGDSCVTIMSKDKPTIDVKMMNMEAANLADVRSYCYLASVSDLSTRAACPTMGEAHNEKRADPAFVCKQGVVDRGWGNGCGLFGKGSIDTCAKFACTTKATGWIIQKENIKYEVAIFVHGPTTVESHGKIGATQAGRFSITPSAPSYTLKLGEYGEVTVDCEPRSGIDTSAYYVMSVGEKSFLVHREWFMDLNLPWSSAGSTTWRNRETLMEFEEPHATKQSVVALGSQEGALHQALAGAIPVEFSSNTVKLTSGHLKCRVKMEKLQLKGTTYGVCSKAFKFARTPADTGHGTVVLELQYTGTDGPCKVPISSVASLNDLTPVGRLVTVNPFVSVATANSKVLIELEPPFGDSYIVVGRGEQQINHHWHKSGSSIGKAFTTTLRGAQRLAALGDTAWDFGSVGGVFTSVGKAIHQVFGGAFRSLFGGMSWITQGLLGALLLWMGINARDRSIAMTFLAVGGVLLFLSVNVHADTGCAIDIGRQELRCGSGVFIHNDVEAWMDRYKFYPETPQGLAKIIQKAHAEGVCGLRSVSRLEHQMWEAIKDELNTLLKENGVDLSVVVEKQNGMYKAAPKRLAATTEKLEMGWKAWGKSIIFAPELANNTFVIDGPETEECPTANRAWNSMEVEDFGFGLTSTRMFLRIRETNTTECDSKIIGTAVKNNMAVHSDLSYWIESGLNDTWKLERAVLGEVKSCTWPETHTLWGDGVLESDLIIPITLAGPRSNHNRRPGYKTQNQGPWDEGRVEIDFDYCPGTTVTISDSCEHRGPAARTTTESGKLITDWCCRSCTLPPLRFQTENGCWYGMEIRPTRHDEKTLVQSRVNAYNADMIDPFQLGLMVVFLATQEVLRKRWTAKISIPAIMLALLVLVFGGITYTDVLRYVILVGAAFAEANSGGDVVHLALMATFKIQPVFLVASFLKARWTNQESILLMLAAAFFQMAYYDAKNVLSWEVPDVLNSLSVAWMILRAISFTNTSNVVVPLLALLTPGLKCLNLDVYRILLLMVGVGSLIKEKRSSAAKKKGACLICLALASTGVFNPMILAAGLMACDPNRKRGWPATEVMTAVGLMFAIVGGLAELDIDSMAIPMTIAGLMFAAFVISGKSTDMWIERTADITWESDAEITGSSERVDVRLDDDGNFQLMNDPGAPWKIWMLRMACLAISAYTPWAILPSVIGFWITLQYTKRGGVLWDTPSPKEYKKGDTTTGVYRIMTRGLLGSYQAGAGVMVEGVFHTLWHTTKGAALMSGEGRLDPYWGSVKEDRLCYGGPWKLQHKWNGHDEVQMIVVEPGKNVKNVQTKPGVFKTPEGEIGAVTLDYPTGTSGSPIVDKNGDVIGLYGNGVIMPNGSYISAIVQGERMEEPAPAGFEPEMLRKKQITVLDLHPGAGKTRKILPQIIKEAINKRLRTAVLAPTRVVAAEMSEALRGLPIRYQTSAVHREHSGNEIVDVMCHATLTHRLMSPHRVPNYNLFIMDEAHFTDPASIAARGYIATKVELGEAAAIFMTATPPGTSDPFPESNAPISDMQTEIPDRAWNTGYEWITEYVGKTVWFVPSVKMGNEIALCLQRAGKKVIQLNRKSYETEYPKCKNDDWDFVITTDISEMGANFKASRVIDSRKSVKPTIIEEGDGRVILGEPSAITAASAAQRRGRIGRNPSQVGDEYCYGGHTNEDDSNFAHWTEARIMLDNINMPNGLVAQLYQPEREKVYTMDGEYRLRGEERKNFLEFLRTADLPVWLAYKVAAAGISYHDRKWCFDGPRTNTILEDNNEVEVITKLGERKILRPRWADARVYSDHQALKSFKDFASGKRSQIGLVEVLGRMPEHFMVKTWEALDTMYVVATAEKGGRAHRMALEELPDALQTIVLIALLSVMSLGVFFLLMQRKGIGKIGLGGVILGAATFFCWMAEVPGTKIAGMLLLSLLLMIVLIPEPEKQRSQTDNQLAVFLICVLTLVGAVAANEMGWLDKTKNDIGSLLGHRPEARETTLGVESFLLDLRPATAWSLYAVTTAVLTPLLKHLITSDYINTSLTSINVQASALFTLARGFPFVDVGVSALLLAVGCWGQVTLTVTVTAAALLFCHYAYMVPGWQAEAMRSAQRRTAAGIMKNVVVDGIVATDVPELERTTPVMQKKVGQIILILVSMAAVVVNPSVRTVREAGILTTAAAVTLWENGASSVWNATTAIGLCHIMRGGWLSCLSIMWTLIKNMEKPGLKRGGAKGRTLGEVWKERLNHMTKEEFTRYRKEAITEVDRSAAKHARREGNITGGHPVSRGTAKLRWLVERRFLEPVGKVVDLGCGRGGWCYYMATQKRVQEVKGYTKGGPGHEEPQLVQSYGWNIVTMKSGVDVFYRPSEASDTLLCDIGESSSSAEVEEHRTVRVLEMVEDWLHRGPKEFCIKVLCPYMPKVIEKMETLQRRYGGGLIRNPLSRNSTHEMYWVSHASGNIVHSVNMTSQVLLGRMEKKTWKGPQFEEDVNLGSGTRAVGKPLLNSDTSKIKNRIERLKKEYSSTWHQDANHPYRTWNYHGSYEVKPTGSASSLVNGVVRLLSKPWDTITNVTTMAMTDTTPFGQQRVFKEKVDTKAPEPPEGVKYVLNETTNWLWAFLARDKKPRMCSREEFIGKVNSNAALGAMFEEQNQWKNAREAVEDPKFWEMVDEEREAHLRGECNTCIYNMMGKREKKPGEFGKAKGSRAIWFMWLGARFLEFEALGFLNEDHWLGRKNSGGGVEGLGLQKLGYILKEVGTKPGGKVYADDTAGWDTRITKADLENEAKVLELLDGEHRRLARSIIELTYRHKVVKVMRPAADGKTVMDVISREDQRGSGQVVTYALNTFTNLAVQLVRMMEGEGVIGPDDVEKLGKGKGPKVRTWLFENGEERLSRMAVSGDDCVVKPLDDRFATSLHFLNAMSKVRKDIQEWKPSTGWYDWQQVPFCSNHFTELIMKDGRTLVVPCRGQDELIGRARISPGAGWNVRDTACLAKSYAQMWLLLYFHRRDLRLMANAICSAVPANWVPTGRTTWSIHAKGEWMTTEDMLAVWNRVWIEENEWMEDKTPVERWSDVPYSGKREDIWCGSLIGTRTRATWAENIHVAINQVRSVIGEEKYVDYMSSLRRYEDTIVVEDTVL

SMILES | inhibition [1] | inhibition [2] | Ki (Genome polyprotein) | Ki (Nonstructural protein 3) | Ki [3] | inhibition (dengue virus type 2)
COc1cc(CN2CC(O)C2)ccc1OCC(O)CN1CCC(O)CC1 (stereo not given) | Active | Active | 7.4 µM | 11.5 µM | – | –
Cc1ccc(C(=O)NCC(O)CN2CCCC2)cc1OCCN (stereo not given) | Active | Active | 25.5 µM | 2.3 µM | 90 nM | Active
